The source of these data is ChEMBL document CHEMBL3758180, “Synthesis of mixed MOR/KOR efficacy cyclic opioid peptide analogs with antinociceptive activity after systemic administration” (Eur J Med Chem, 2016).

Series [1] concerns the target Mu-type opioid receptor (Rattus norvegicus, UniProt P33535). Kind of series: Displacement of [3H]DAMGO from MOR in Wistar rat brain homogenates by liquid scintillation counting analysis. It is filed as tissue-based. The procedure, abridged: (§1)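 Competition binding in brain membranes of adult male Wistar rats, [3H]DAMGO for MOR or [3H][Ile5,6]deltorphin-2 for DOR. IC50 from log dose-displacement curves, converted to Ki by Cheng-Prusoff. Mean ± SEM of three independent experiments in duplicate.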
On the technique in general: Loss of bound radioactivity is the signal in a displacement assay; it reports binding, not function.

For series [2], the target named is T1, Delta-type opioid receptor (Homo sapiens, UniProt P41143). As to the kind of experiment: Agonist activity at human recombinant DOR expressed in CHO cells assessed as calcium mobilization by Fluo-4 AM based fluorescence analysis. It is filed as functional, cell-based.
Series [3] concerns Mus musculus. Kind of series: Antinociceptive activity in BalbC albino mouse assessed as latency of jumping at 3 mg/kg, ip after 30 to 60 mins by hot-plate method. It is filed as functional, organism-based. Put shortly:
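Time course after single ip dose of 3 mg/kg; hot-plate (55 ± 0.5°C) jump latency read at 15, 30, 45 and 60 min, 240 s cut-off. Expressed as %MPE from control, test and cut-off latencies; mean ± SEM, 7-10 mice per group, each tested once.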
A general note: Hot-plate and tail-flick tests time the reaction to a heat stimulus.

Series [4] concerns Mus musculus. Kind of series: Antinociceptive activity in BalbC albino mouse assessed as latency of jumping at 10 mg/kg, ip after 15 mins by hot-plate method. It is filed as functional.
Series [5] can be described thus: Stability of compound in Wistar rat brain homogenate assessed as compound remaining after 90 mins by RP-HPLC analysis. It is filed as ADME. The conditions noted are these: read-out: Stability. Put shortly:
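Peptide incubated with Wistar rat brain homogenate at 37°C, sampled at 0, 7.5, 15, 22.5, 30 and 90 min; remaining intact peptide quantified by RP-HPLC peak area %; value is amount left at 90 min.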

Series [6] concerns the target T2, Kappa-type opioid receptor (Homo sapiens, UniProt P41145). Kind of series: Agonist activity at human recombinant KOR expressed in CHO cells assessed as calcium mobilization by Fluo-4 AM based fluorescence analysis. It is filed as functional, cell-based. The procedure, abridged: (§2)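 CHO cells stably co-expressing human recombinant KOR and C-terminally modified Gαqi5; calcium mobilization concentration-response curves. pEC50 from curve fitting with Hill coefficient; intrinsic activity α as ligand Emax over Emax of standard agonist dynorphin A. Mean ± SEM of at least 3 separate experiments, each in duplicate.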

Series [7] addresses T1, Delta-type opioid receptor. As to the kind of experiment: Agonist activity at human recombinant DOR expressed in CHO cells assessed as calcium mobilization by Fluo-4 AM based fluorescence analysis relative to DPDPE. Type of series: functional, cell-based. Put shortly:
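CHO cells stably co-expressing human recombinant DOR and chimeric Gαqi5 (G66D variant); intracellular calcium rise measured across concentration-response curves. Agonist potency as pEC50; efficacy as intrinsic activity α, ratio of ligand Emax to standard agonist (DPDPE) Emax. Mean ± SEM, at least 3 separate experiments in duplicate.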

Series [8] concerns the target Mu-type opioid receptor (Homo sapiens, UniProt P35372). Kind of series: Agonist activity at human recombinant MOR expressed in CHO cells assessed as calcium mobilization by Fluo-4 AM based fluorescence analysis. Type of series: functional, cell-based. (Calcium flux is commonly read through the fluorescence of an indicator in the cells.)
The nature of series [9]: Retention time of compound by RP-HPLC analysis. Type of series: physicochemical.
The target in series [10] is Delta-type opioid receptor (Rattus norvegicus, UniProt P33533). As to the kind of experiment: Displacement of [3H][Ile5,6]deltorphin-2 from DOR in Wistar rat brain homogenates by liquid scintillation counting analysis. Type of series: tissue-based. Put shortly: as §1
The subject of series [11] is Mus musculus. Kind of series: Antinociceptive activity in BalbC albino mouse assessed as latency of jumping at 3 mg/kg, ip after 15 mins by hot-plate method. It is filed as functional, organism-based.
The test system of series [12] is Mus musculus. As to the kind of experiment: Antinociceptive activity in icv dosed BalbC albino mouse assessed as latency of jumping after 10 mins by hot-plate method. It is filed as functional. The procedure, abridged:
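Injection icv into left lateral ventricle (10 μL/animal) of hand-restrained mice; hot-plate test at 55 ± 0.5°C 10 min post-injection, jumping latency with 240 s cut-off. Response as %MPE = (t1 − t0)/(t2 − t0) × 100; ED50 by nonlinear regression; 7-10 animals per group.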

Series [13] deals with Kappa-type opioid receptor (Cavia porcellus, UniProt P41144). As to the kind of experiment: Displacement of [3H]nor-BNI from KOR in Dunkin Hartley guinea pig brain homogenates by liquid scintillation counting analysis. Type of series: tissue-based.
The target in series [14] is T2, Kappa-type opioid receptor. As to the kind of experiment: Agonist activity at human recombinant KOR expressed in CHO cells assessed as calcium mobilization by Fluo-4 AM based fluorescence analysis relative to DynA. It is filed as functional, cell-based. The procedure, abridged:
as §2

The test system of series [15] is Mus musculus. As to the kind of experiment: Antinociceptive activity in ip dosed BalbC albino mouse assessed as latency of jumping after 15 mins by hot-plate method. Type of series: functional. Conditions: for ED50: 0.25 h.
For series [16], the target named is T1, Delta-type opioid receptor. Kind of series: Agonist activity at human recombinant DOR expressed in CHO cells assessed as calcium mobilization up to 1 uM by Fluo-4 AM based fluorescence analysis. Type of series: functional, cell-based.

Activity calls are given as the source filed them. Positions of bridges follow the written chain, without caps; N, C: chain ends. Non-standard residues stand in square brackets, D forms with d. Residues, ends and D or L forms follow the SMILES beside them. d1Nal = N[C@H](Cc1cccc2ccccc12)C(=O)O; d2Nal = N[C@H](Cc1ccc2ccccc2c1)C(=O)O; Dmt = Cc1cc(O)cc(C)c1C[C@H](N)C(=O)O

Sequence of Delta-type opioid receptor (Rattus norvegicus, UniProt P33533) (P33533 whole entry): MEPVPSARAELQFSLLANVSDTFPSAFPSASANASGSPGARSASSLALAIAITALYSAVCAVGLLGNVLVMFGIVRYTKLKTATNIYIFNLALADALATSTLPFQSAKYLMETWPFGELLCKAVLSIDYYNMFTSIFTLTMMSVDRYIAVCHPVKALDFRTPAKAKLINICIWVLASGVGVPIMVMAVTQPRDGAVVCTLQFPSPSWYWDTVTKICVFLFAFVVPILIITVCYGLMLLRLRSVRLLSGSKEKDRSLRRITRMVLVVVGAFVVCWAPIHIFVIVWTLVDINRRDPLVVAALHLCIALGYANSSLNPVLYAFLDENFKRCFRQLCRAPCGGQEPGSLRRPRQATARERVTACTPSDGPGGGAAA
Sequence of Mu-type opioid receptor (Rattus norvegicus, UniProt P33535) (P33535 whole entry): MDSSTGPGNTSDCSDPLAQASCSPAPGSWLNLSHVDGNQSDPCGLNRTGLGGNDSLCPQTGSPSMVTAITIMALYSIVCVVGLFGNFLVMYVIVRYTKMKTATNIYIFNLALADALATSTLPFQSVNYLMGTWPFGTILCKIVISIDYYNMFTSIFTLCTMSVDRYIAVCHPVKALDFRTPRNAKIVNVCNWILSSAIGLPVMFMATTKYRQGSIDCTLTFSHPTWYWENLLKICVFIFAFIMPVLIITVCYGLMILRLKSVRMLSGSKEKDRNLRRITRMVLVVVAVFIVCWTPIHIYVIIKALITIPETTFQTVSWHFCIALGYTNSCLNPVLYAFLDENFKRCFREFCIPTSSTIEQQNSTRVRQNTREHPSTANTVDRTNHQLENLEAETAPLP
T1 sequence (P41143 whole entry): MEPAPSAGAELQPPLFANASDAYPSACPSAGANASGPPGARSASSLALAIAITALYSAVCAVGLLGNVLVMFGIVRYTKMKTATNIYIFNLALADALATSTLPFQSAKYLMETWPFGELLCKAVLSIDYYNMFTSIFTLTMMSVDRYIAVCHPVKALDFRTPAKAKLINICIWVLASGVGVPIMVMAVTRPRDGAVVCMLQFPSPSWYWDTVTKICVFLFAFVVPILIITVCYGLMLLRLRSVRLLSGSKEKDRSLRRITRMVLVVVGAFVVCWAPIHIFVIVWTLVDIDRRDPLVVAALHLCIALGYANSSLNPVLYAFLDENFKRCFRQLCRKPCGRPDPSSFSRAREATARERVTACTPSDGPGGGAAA
Sequence of Kappa-type opioid receptor (Cavia porcellus, UniProt P41144) (P41144 whole entry): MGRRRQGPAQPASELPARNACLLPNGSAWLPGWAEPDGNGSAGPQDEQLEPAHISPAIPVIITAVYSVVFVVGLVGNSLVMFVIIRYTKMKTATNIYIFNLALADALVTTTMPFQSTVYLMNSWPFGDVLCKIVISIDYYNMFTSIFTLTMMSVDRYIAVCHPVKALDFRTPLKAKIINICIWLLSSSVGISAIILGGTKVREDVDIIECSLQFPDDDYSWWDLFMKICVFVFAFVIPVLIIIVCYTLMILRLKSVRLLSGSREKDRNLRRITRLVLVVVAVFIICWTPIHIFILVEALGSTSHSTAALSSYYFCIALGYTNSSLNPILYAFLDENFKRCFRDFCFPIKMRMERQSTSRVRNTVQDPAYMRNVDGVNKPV
T2 sequence (P41145 whole entry): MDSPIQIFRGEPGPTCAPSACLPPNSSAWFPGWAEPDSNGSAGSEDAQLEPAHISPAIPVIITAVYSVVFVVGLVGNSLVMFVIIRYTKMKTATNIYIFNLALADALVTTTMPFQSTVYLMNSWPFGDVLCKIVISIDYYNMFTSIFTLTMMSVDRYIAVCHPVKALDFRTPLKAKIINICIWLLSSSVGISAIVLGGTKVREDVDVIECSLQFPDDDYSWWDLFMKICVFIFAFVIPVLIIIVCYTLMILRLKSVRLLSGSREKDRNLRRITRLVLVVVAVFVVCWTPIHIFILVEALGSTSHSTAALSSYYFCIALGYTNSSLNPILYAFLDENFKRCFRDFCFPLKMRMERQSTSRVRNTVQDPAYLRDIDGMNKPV
Sequence of Mu-type opioid receptor (Homo sapiens, UniProt P35372) (P35372 whole entry): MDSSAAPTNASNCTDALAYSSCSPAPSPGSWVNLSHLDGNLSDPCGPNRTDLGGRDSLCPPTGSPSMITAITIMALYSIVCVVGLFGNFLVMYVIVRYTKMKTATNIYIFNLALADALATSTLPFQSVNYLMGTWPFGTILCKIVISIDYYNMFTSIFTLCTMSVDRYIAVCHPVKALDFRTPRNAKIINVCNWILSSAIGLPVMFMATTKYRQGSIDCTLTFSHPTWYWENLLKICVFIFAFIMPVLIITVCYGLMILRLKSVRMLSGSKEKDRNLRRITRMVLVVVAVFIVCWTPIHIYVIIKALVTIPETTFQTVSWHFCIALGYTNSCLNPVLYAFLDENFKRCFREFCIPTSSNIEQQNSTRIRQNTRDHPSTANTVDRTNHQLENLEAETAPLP

The Ki is a measure of affinity in units of concentration, obtained from inhibition or displacement. Low readings indicate tighter binding, high ones weaker binding. As a reminder, the EC50 is the concentration at which the effect is half-maximal. In the case of `Cc1cc(O)cc(C)c1C[C@H](N)C(=O)N[C@@H]1CCCCNC(=O)C[C@@H](C(N)=O)NC(=O)[C@@H](Cc2ccc3ccccc3c2)NC(=O)[C@H](Cc2ccccc2)NC1=O` (H-[Dmt][dK]F[d2Nal]D-NH2; lactam 2-5), the Ki in series [1] was 0.44 nM; in series [10] it was 110 nM; in series [13], 1.02 nM. Also, the EC50 is 53.7 nM in series [2], 102 nM in series [6] and 3.63 nM in series [8]. The outcome in series [3] was inactive. Besides, the Activity in series [4] is 55%; in series [15] it was “Dose-dependent effect”. In series [5], the remaining at 1.5 h worked out at 95.6%. For the same molecule, the Intrinsic activity was determined as 0.31 in [7] and 0.44 in series [14]. The molecule further had a Retention_time in series [9] of 16.1 min. For the same molecule, in [11], the outcome was Active. The ED50 is 0.08 µg in [12] and 3.24 mg/kg in [15].

Regarding `NC(=O)[C@H](Cc1ccccc1)NC(=O)[C@H](Cc1ccccc1)NC(=O)[C@@H]1CCCN1C(=O)[C@@H](N)Cc1ccc(O)cc1` [ENDOMORPHIN 2], the remaining at 1.5 h in series [5] stood at 0.61%. For the same molecule, the Retention_time in series [9] came out at 17.25 min. The ED50 in series [12] came to 1.82 µg.

With `Cc1cc(O)cc(C)c1C[C@H](N)C(=O)N[C@@H]1CCCCNC(=O)C[C@@H](C(N)=O)NC(=O)[C@H](Cc2ccccc2)NC(=O)[C@@H](Cc2ccc3ccccc3c2)NC1=O`, the Ki is 16.8 nM in series [1], 4250 nM in [10] and 751 nM in series [13]. Also, in series [4], the Activity stood at 24%. Besides, the remaining at 1.5 h in series [5] turned out to be 85.4%. For the same molecule, the EC50 is 1700 nM in series [6] and 11.5 nM in [8]. In addition, the Retention_time in series [9] was determined as 16.38 min. For the same molecule, the pEC50 result in series [16] was “inactive”. Besides, in series [12], the ED50 was found to be 0.533 µg. Besides, the Intrinsic activity in [14] came out at 0.31.

With `CC[C@H](C)[C@H](NC(=O)[C@H](CCCNC(=N)N)NC(=O)[C@H](CCCNC(=N)N)NC(=O)[C@H](CC(C)C)NC(=O)[C@H](Cc1ccccc1)NC(=O)CNC(=O)CNC(=O)[C@@H](N)Cc1ccc(O)cc1)C(=O)N[C@@H](CCCNC(=N)N)C(=O)N1CCC[C@H]1C(=O)N[C@@H](CCCCN)C(=O)N[C@@H](CC(C)C)C(=O)N[C@@H](CCCCN)C(=O)O` [ANALOG OF DYNORPHIN A], in [7], the Intrinsic activity turned out to be 0.99.

`Cc1cc(O)cc(C)c1C[C@H](N)C(=O)N[C@@H]1CCCCNC(=O)C[C@@H](C(N)=O)NC(=O)[C@H](Cc2ccccc2)NC(=O)[C@@H](Cc2cccc3ccccc23)NC1=O`: the figures for the Ki in series [1], in series [10] and in series [13] were 69.2 nM, 9170 nM and 56.6 nM, respectively. For the same molecule, in series [4], the Activity worked out at 17%. Further, in series [5], the remaining at 1.5 h worked out at 93.8%. Besides, the EC50 was 1290 nM in series [6] and 20 nM in series [8]. Further, the Retention_time in series [9] came out at 16.21 min. The pEC50 result in [16] was “inactive”. Besides, in [12], the ED50 was determined as 0.714 µg. The Intrinsic activity in series [14] is 0.43.

One may read the Emax as the maximal effect, on the per cent scale that the assay sets. For `Cc1cc(O)cc(C)c1C[C@H](N)C(=O)N[C@@H]1CCCCNC(=O)C[C@@H](C(N)=O)NC(=O)[C@@H](Cc2cccc3ccccc23)NC(=O)[C@H](Cc2ccccc2)NC1=O` (H-[Dmt][dK]F[d1Nal]D-NH2; lactam 2-5), the Ki in series [1] came out at 0.25 nM; in series [10] it was 51.2 nM; in series [13], 1.78 nM. The figures for the EC50 in series [2], in [6] and in series [8] were 64.6 nM, 41.7 nM and 5.62 nM, respectively. Also, in series [3], the result was inactive. In addition, the Activity in series [4] was 82%; in series [15], “Dose-dependent effect”. Moreover, the remaining at 1.5 h in series [5] worked out at 96%. Moreover, the Intrinsic activity in series [7] was 0.5; in series [14], 0.74. In [9], this molecule registered a Retention_time of 16.02 min. The result in series [11] was Active. In addition, the values for the ED50 in series [12] and in [15] were 0.06 µg and 1.16 mg/kg, respectively. In [14], the Emax worked out at 79%.

Consider `NC(=O)[C@@H]1CC(=O)NCCCC[C@@H](NC(=O)[C@@H](N)Cc2ccc(O)cc2)C(=O)N[C@@H](Cc2ccccc2)C(=O)N[C@@H](Cc2ccccc2)C(=O)N1` (H-Y[dK]FFD-NH2; lactam 2-5), for which the Ki in series [1] came out at 0.35 nM; in series [10], 171 nM; in series [13] it was 1.12 nM. In addition, the outcome in series [3] was inactive. Also, the Activity is 88% in series [4] and “Dose-dependent effect” in series [15]. Also, the remaining at 1.5 h in series [5] came out at 96%. For the same molecule, the EC50 is 6.61 nM in [6] and 2.04 nM in series [8]. The same molecule had a Retention_time in [9] of 20.5 min. Besides, the result in [11] was Active. Further, the ED50 is 0.05 µg in series [12] and less than 0.01 mg/kg in series [15]. Further, the Emax in series [14] amounted to 106%. For the same molecule, the Intrinsic activity in [14] worked out at 1.
